Screening results (PubChem)
Tb MetRS inh: Trypanosoma brucei MetRS inhibition | inhibition, % at 11.9 µM | purified T. brucei MetRS, ATP depletion, Kinase-Glo luminescence | actives 0.4% (n = 360,000);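 active = inhibition above a per-plate cutoff of the control wells' mean inhibition plus 3 SD, cut at about 5.5% in these data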;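 note: 0% = DMSO wells median and 100% = median of wells with control inhibitor compound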
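Test system – parasite MetRS enzyme · Reagent – substrates ATP, L-methionine and bulk Escherichia coli tRNA · Doses – 11.9 µM compound single dose, 0.9% DMSO · Times – 15 min enzyme-compound preincubation, 2 h reaction, 10 min detection, 25 °C · Signal – Kinase-Glo luminescence, ATP depletion format · Controls – DMSO-only wells as low control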
MC4R barr agon: activates human MC4R beta-arrestin recruitment; U2OS MC4R beta-arrestin complementation, luminescence; percent of melanotan II response, DMSO zero; activation, % at 8.9 µM; AID 540308; actives 0.98% (n = 360,000); P32245;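 active = activation above a per-plate cutoff, the mean activation of sample wells on that plate plus 3 SD, cut at about 8% in these data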
Target sequence (P32245 whole entry, looked up): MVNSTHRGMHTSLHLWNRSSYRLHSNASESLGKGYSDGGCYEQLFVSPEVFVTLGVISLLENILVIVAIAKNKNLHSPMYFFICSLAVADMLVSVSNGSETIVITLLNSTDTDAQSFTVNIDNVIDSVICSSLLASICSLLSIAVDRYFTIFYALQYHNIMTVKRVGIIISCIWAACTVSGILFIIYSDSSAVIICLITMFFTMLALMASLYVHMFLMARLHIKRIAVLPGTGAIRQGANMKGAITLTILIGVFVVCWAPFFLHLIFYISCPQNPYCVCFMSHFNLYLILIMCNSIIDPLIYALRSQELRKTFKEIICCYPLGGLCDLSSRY
NALP1 yeast inh: blocks the NALP1 inflammasome reconstituted in yeast | S. cerevisiae NALP1/ASC/caspase-1 growth, X-gal OD620, 72 h | inhibition, % at 10 µM | actives 0.61% (n = 280,000); in the data active = inhibition mostly above about 24%, no sharp cut-off; inactive = mostly below about 32%
A1 inh: inhibitors of the anti-apoptotic protein A1, read as caspase activation. MEF A1-2A-BIM cells, Caspase-Glo 3/7 luminescence, 3 h; percent of clofoctol response, vehicle zero. caspase activation, % (test concentration not listed). actives 0.066% (n = 330,000). AID 2462;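 active = over half of replicate activation scores above 10%, or exactly half above 10 with the replicate mean above 10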
MC4R antag cAMP: antagonists of human melanocortin 4 receptor (MC4R); MC4R-expressing cells, MTII-stimulated cAMP, LANCE TR-FRET; P32245; actives 0.48% (n = 360,000); inhibition, % at 6.5 µM;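 active = inhibition above its plate's cutoff, the mean of tested wells on that plate plus 3 SD, cut at about 29% in these data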;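 note: 0% = Melanotan II alone and 100% = Melanotan II plus saturating MCL0020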
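system = U2OS cells with stable human MC4R expression | also added = Melanotan II challenge after compound preincubation | dosing = one concentration, 6.5 µM nominal | incubation = compound 30 min, challenge 1 h, detection 1 h | measured by = TR-FRET with Eu-cAMP and labeled anti-cAMP, 671 nm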
NALP3 yeast inh: blocks the NALP3 inflammasome reconstituted in yeast; Yeast reconstituted NLRP3/ASC/caspase-1, beta-gal luminescence, 24 h; inhibition, % at 10 µM; actives 0.39% (n = 330,000);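 active = inhibition of 50% or more; inactive = inhibition below 50%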;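 note: plate controls were induced DMSO wells for no effect and uninduced yeast grown without galactose for full effect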
Starred values were filed as active, the others as inactive; / = no result shown. The list is not random: actives were taken first. Their share in the collection is about 2.5%.

SMILES | Tb MetRS inh | MC4R barr agon | NALP1 yeast inh | A1 inh | MC4R antag cAMP | NALP3 yeast inh
CCC1(c2ccccc2)ON(c2c(Br)cccc2Br)C1=O (centres undefined) | 0 | 3 | / | 1 | 3 | 13
CC12CCC(C(S(=O)(=O)Nc3ccccc3)C1=O)C2(C)C (centres undefined) | 0 | 1 | / | / | 5 | /
Cc1ccc(NC(=O)Cn2cnc3cc([N+](=O)[O-])ccc3c2=O)cc1 | -1 | 2 | 37* | 0 | 3 | 31
O=C(COc1ccccc1)N[C@@H]1c2ccccc2CC[C@@H]1OCc1ccccc1 | 2 | 8.4* | / | / | 17 | /
COc1ccc(-c2cc(C(=O)Nc3cc(C)nn3-c3ccccc3)no2)cc1 | -1 | -1 | -7 | 0 | -2 | 3
CCOC(=O)c1oc2ccccc2c1NC(=O)CN1CCN(C)CC1 | -1 | -3 | -1 | 17* | -2 | 12
O=C(Nc1ccccc1)N1CCc2ccccc2C1 | 0 | -1 | 50* | -1 | 0 | 20
NC(=O)/C=C/C(=O)Nc1ccc(Cl)cc1 | 0 | -3 | 79* | 0 | 5 | 14
CCCn1c(CCNc2nc(-c3cccc(Br)c3)cs2)nc2ccccc21 | 1 | 8.4* | / | / | 9 | /
CC(C)c1nnc(NC(=O)COc2ccc3c(c2)OCO3)s1 | 0 | -1 | 30* | -1 | -1 | 16
COc1ccccc1CNC(=O)c1cccc(S(=O)(=O)N2CCCC2)c1 | 0 | -3 | / | / | -1 | 0
COc1cccc(CNC(=O)C(CC(C)C)NC(=O)c2ccccc2C)c1 (centres undefined) | -1 | 0 | 1 | 0 | 1 | 10
c1cn2cc(CSC3CCCCC3)nc2s1 | 0 | 2 | 36* | -5 | 3 | 27
Cc1ccccc1OCC(=O)Nc1ccc2c(c1)Cc1ccccc1-2 | -1 | 28* | 8 | 1 | 7 | 10
Cc1cc(NC(=O)c2ccc(COc3ccc(Cl)c(C)c3)o2)no1 | 0 | 9.4* | 7 | 1 | -1 | -29
CCCN(C(=O)CSc1nnc(-c2ccncc2)n1CCC)c1c(N)n(Cc2ccccc2)c(=O)[nH]c1=O | 0 | 3 | / | / | 17 | /
CN1CCN(CC(=O)N(Cc2c(C#N)c3ccccc3n2C)c2ccccc2)CC1 | 0 | -2 | 30* | 0 | 6 | 8
COc1ccccc1-c1sc2cc3c(cc2c1C#Cc1cncn1C)OCO3 | -1 | 0 | / | -1 | 11 | 21
O=C(CSc1nc2ccccc2[nH]1)Nc1ccccc1F | -1 | 0 | -3 | 0 | 0 | -16
CCC(CC)NC(=O)C1CCN(S(=O)(=O)c2cccs2)CC1 | 0 | -1 | 33* | 0 | 0 | 14
C/[N+]([O-])=C\CC(=O)c1ccc(-c2ccccc2)cc1 | 0 | 0 | 29* | -1 | 13 | 30
NC(Cc1ccc(C(F)(F)F)cc1)c1csc(NC(=O)Nc2ccccc2Cc2ccccc2)n1 (centres undefined) | 0 | 7 | / | / | 21 | /
Cc1c(C)c(C)c(C(=O)CCc2cccc(NC(=O)CCC(=O)O)c2)c(C)c1C | -1 | 0 | 13 | 11* | 6 | 15
CCOC(=O)c1c(C)[nH]c(C)c1C(=O)COC(=O)C1CC(=O)N(CCc2ccccc2)C1 (centres undefined) | 0 | -1 | / | 0 | 4 | -1
CCNC(=O)c1c(NC(=O)C2COc3ccccc3O2)sc2c1CCCC2 (centres undefined) | -1 | 3 | 4 | -1 | 0 | 25
SMILES | Tb MetRS inh | MC4R barr agon | NALP1 yeast inh | A1 inh | MC4R antag cAMP | NALP3 yeast inh
CCOc1ccc(C=NNC(=O)c2cccc3ccccc23)cc1OCC | 0 | -1 | / | / | 6 | /
CCOC(=O)C1=CCN(S(=O)(=O)c2cccc(Cl)c2)C1c1ccc(F)cc1 (centres undefined) | -1 | / | / | / | / | /
O=C(NCc1ccccc1OC(F)(F)F)C1CCC(=O)N(CCCN2CCOCC2)C1 (centres undefined) | 0 | -2 | / | / | -2 | /
CC(=O)Nc1cc(-c2cccc(C(=O)N(C)C)c2)cn2c(-c3ccc(F)cc3)cnc12 | 0 | 9.0* | / | / | 10 | /
O=C(Cc1ccc(Cl)cc1)Nc1cccc(S(=O)(=O)Nc2ccccc2F)c1 | 0 | 0 | 25 | 0 | 7 | 7
CCOc1cccc(/C=C(\C#N)C(=O)NC2CC2)c1 | -1 | -1 | / | -1 | 7 | 8
COc1ccc2cc3cc(C(=O)Nc4ccccc4N4CCN(C)CC4)oc3nc2c1 | 0 | -2 | -2 | -4 | -2 | 39
c1ccc(OCCNc2ccn3nc(-c4ccco4)cc3n2)cc1 | 0 | 2 | / | / | 8 | /
CNC(=O)OCc1snc(-c2ccccc2)c1COC(=O)NC | 0 | / | / | / | / | /
O=c1[nH][nH]c(-c2ccccc2O)c1C(C[N+](=O)[O-])c1ccc(Cl)cc1Cl (centres undefined) | -1 | -1 | 70* | -1 | 8 | 16
CCOC(=O)c1c(N2C(=O)C=CC2=O)sc(C)c1C | 0 | -2 | 53* | -1 | 26 | 5
CCCCNC(=O)c1ccc(/C=C2\Oc3ccccc3N(C)C2=O)cc1 | 0 | 9.2* | 3 | -1 | 5 | 15
CC1(C(=O)NS(=O)(=O)c2ccccc2Cl)CCN1C(=O)c1ccccc1 (centres undefined) | 0 | -2 | / | / | 6 | /
C1CCCCCC2(CCCCC1)OCC(CN1CCOCC1)O2 (centres undefined) | -1 | 4 | 54* | -1 | 11 | 36
O=C1NC(=O)c2cc([N+](=O)[O-])cc3cccc1c23 | -1 | -1 | -2 | 0 | -2 | 8
O=C1CCCCN1CC(=O)N1CCCC(Nc2ccc(F)cc2)C1 (centres undefined) | -1 | 0 | -8 | 1 | 3 | 5
CC(=O)Nc1ccc(S(=O)(=O)N2CCN(Cc3cccs3)CC2)cc1 | 0 | 0 | 26* | 0 | 9 | 0
Cc1ccc(-c2cc(C(=O)Nc3ccncc3)c3ccccc3n2)cc1 | 0 | 8.9* | / | 0 | 6 | 11
